In ChEMBL document CHEMBL1153730, “Bioactive constituents of the stem bark of Beilschmiedia zenkeri” (J Nat Prod, 2009):
pIC50: −log10 of the molar value. In brackets after ≈: the same amount, converted by molar mass. Activity calls are given as the source filed them. No cut-off for these calls is given here.

Columns and labels:
Bacillus subtilis = experiment: Antibacterial activity against Bacillus subtilis by agar well diffusion method; format: functional
How it was run: (§1)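 Agar well diffusion on pure compounds, with the value reported as MIC. Ampicillin was the positive control for B. subtilis and gentamicin for P. agarici.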

Pseudomonas agarici = experiment: Antibacterial activity against Pseudomonas agarici by agar well diffusion method; format: functional; how it was run: as §1
Streptococcus minor = experiment: Antibacterial activity against Streptococcus minor by agar well diffusion method; format: functional
How it was run: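 Agar well diffusion run on extracts and pure compounds, following earlier reports. Ampicillin served as the positive control for this strain. Activity was reported as MIC (µM).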

Plasmodium falciparum = experiment: Antiplasmodial activity against chloroquine-resistant Plasmodium falciparum W2 rings after 48 hrs by FACS analysis; format: functional, organism-based; conditions: W2, 48 h

Row | Structure (SMILES) | Activity (Bacillus subtilis) | Activity (Pseudomonas agarici) | MIC (Streptococcus minor) [µM] | MIC (Bacillus subtilis) [µM] | MIC (Pseudomonas agarici) [µM] | pIC50 (Plasmodium falciparum) | Activity (Streptococcus minor)
1 | COc1cc2c(c(O)c1OC)[C@H](O[C@@H]1C[C@@H](c3ccccc3)Oc3cc(OC)c(OC)c(OC)c31)C[C@@H](c1ccccc1)O2 [BEILSCHMIEFLAVONOID B] | inactive | inactive | 198 (≈ 119 µg/mL) | – | – | – | –
2 | CC(C)CNC(=O)/C=C/C=C/CCCCCC/C=C/c1ccc2c(c1)OCO2 [GUINEENSINE] | – | – | – | 163 (≈ 62.5 µg/mL) | 81.5 (≈ 31.3 µg/mL) | 5.43 | inactive
3 | COc1cc2c(c(OC)c1OC)[C@H](O[C@@H]1C[C@@H](c3ccccc3)Oc3cc(OC)c(OC)c(OC)c31)C[C@@H](c1ccccc1)O2 | inactive | inactive | – | – | – | – | inactive
4 | CCCCCCCCCCCCCCC(=O)OC[C@@H](O)CO | inactive | inactive | – | – | – | – | inactive
5 | COc1cc2c(c(OC)c1OC)[C@H](O)C[C@@H](c1ccccc1)O2 | inactive | inactive | – | – | – | – | inactive
6 | COc1cc2c(c(OC)c1OC)[C@H](OC)C[C@@H](c1ccccc1)O2 | inactive | inactive | – | – | – | – | inactive
7 | COc1cc(O)c2c(c1OC)OC(c1ccccc1)CC2=O (stereo not given) | inactive | inactive | – | – | – | 5.03 | inactive
8 | C=C(C)[C@@H]1CC[C@]2(C(=O)O)CC[C@]3(C)[C@H](CC[C@@H]4[C@@]5(C)CC[C@H](O)C(C)(C)[C@@H]5CC[C@]43C)[C@@H]12 [BETULINIC ACID] | inactive | inactive | – | – | – | 5.28 | inactive
9 | O=C(/C=C/c1ccccc1)NCCc1ccc2c(c1)OCO2 | inactive | inactive | – | – | – | – | inactive
